The text below walks through data of ChEMBL document CHEMBL1177705, “Synthesis and biological characterization of the histone deacetylase inhibitor largazole and C7- modified analogues” (J Med Chem, 2010).

Calls of active or inactive are those of the source. The rule behind the calls is not given here.

For orientation: IC50 means the concentration at which inhibition is half-maximal.

For assay [1], the system named is NB-4. Briefly: Cell cycle arrest in human NB4 cells assessed as increase in accumulation at pre-G1 phase at 5 uM after 24 hrs by FACS analysis. It counts as functional, cell-based. The essentials: (§1)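 NB4 acute promyelocytic leukemia cells grown in RPMI 1640 with heat-inactivated FBS, glutamine, antibiotics, 37 °C, 5% CO2. Compounds given from DMSO. They were kept 30 min in the dark, then DNA content was read by flow cytometry with the pre-G1 fraction scored. Run in triplicate.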
A general note: In flow cytometry, cells or beads pass a laser one at a time.

The test system of assay [2] is NB-4. The experiment in a line: Effect on differentiation of human NB4 cells assessed as induction of CD11c expression at 5 uM after 48 hrs by propidium iodide staining-base FACS analysis. It counts as functional. The essentials:
(§2)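 NB4 cells in RPMI 1640/FBS at 37 °C, 5% CO2, treated with compounds from DMSO. 2.5 × 10^5 cells were pelleted and PBS-washed, then stained 30 min at 4 °C in the dark with PE-anti-CD11c, with PE-IgG as isotype background control. Cells were resuspended in PBS with 0.25 μg/mL PI and analysed by flow cytometry, excluding PI-positive cells. Run in triplicate.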

In assay [3] the test system is NB-4. Briefly: Effect on differentiation of human NB4 cells assessed as induction of CD11c expression at 5 uM after 24 hrs by propidium iodide staining-base FACS analysis. It counts as functional. In outline: as §2
The next assay concerns the target Tubulin (Homo sapiens) (UniProt P68371+Q9H4B7+P0DPH7+P68366+Q13509+Q71U36+P04350+Q3ZCM7+P07437+P68363+Q9BQE3+Q6PEY2+Q13885+Q9BVA1+Q9BUF5). The experiment in a line: Inhibition of HDAC in human NB4 cells assessed as increase in acetylate tubulin level at 5 uM after 24 hrs by Western blot analysis. Format: cell-based. The note with it: NB-4. The essentials:
(§3)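 NB4 cells treated with compounds from DMSO, harvested and PBS-washed. Lysis was 15 min at 4 °C in 50 mM Tris-HCl pH 7.4, 150 mM NaCl, 1% NP40, 10 mM NaF, 1 mM PMSF and protease inhibitors, then spun 30 min at 4 °C. Protein was measured by Bradford and lysates immunoblotted, with ERK1 as loading control.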
A general note: In western blotting, separated proteins are transferred to a membrane and probed.

The target in assay [4] is Histone deacetylase (Homo sapiens) (UniProt Q13547+O15379+Q9UBN7+Q92769+Q9UQL6+Q8WUI4+Q9BY41+Q96DB2+P56524+Q9UKV0+Q969S8). As to conditions: NB-4, at 5 µM.
The target in assay [5] is T1, Histone deacetylase 1 (Homo sapiens, UniProt Q13547). The experiment in a line: Inhibition of human recombinant HDAC1 after 15 mins by fluorimetric assay.
T1 sequence (Q13547 whole entry): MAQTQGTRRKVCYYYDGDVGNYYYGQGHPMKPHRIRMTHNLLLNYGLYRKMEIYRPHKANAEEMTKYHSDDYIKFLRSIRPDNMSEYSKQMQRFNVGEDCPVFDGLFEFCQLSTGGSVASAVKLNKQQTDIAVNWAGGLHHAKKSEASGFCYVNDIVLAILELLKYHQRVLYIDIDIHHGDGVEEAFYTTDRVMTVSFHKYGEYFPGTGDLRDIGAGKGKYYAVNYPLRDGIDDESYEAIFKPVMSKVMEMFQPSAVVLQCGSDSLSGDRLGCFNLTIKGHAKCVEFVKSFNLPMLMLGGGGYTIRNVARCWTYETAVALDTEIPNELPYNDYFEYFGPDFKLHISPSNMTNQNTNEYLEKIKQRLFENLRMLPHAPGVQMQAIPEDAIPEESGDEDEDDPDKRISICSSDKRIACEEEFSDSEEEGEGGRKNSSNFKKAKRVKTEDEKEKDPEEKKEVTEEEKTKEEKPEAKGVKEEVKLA
In assay [6] the test system is NB-4. The experiment in a line: Induction of p21WAF1/CIP1 expression in human NB4 cells at 5 uM after 24 hrs by Western blot analysis. It counts as functional, cell-based. In outline:
as §3

In assay [7] the test system is NB-4. Briefly: Cell cycle arrest in human NB4 cells assessed as increase in accumulation at pre-G1 phase at 1 uM after 24 hrs by FACS analysis. Format: functional, cell-based. In outline:
as §1

The next assay concerns the target Histone deacetylase 4 (Homo sapiens, UniProt P56524). Briefly: Inhibition of human recombinant HDAC4 after 15 mins by fluorimetric assay.
In assay [8] the target is T1, Histone deacetylase 1. The experiment in a line: Ratio of compound IC50 to largazole IC50 for human recombinant HDAC1. In outline: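 Enzyme was preincubated with compound 15 min at 37 °C, then 50 μM specific fluorogenic substrate was added. Reaction ran 1 h at 37 °C with gentle shaking, read by fluorescence; IC50 derived.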
The target in assay [9] is T1, Histone deacetylase 1. Briefly: Ratio of largazole IC50 to compound IC50 for human recombinant HDAC1.
The subject of assay [10] is NB-4. The experiment in a line: Cell cycle arrest in human NB4 cells assessed as mild increase in accumulation at pre-G1 phase at 5 uM after 48 hrs by FACS analysis. Format: functional, cell-based. The essentials: as §1

Chain of Histone deacetylase 4 (P56524 whole entry): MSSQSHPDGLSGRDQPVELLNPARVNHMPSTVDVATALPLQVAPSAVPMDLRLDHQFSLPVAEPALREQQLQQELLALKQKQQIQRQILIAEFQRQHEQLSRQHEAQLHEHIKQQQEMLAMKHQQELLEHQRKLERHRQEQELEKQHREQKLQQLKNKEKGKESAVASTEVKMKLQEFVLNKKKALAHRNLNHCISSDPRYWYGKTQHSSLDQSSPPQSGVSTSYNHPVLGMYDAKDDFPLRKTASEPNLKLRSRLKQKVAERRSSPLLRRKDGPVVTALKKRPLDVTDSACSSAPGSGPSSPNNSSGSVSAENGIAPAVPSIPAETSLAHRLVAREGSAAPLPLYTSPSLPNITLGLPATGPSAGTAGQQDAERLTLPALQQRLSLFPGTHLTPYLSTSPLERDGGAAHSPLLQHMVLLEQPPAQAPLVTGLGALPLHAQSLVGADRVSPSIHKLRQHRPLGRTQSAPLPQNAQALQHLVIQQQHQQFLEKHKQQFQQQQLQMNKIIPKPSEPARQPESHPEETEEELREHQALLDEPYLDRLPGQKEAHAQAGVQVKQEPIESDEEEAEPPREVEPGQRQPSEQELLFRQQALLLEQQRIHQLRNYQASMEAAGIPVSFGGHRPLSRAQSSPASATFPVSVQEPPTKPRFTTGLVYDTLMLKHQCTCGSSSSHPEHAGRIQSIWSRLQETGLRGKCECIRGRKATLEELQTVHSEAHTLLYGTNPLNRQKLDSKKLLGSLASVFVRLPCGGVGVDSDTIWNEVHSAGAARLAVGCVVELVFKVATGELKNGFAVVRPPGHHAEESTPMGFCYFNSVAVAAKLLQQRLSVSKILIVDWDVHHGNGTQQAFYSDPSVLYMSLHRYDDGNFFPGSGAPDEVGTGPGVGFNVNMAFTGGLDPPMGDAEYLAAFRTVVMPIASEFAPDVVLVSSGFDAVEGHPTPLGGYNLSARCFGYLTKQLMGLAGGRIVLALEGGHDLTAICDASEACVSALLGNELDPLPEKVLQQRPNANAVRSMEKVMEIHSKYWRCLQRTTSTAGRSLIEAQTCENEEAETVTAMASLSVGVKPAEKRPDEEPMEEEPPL

With `CCCCCCCC(=O)SCC/C=C/[C@@H]1CC(=O)NCc2nc(cs2)C2=N[C@@H](CS2)C(=O)N[C@@H](C(C)C)C(=O)O1`, the result in the assay on NB-4 [1], in the assay with NB-4 [6] and in the assay with NB-4 [7] was Active. Also, the Activity in the assay with NB-4 [2] and with NB-4 [3] was 5% in each case. At Tubulin (Homo sapiens), the “increase in acetylated tubulin (active/not active)” value (“increase … (active/not active)” below) is “Active”. Moreover, the inhibition result in [4] was “Active”. For the same molecule, the IC50 at Histone deacetylase 1 [5] came out at 13.7 nM; at Histone deacetylase 4, 7500 nM.

Take `CCCCCCCC(=O)SCC/C=C/[C@@H]1CC(=O)NCc2nc(cs2)C2=N[C@@](Cc3ccccc3)(CS2)C(=O)N[C@@H](C(C)C)C(=O)O1`: the outcome with NB-4 [1], in the assay with NB-4 [6] and in the assay with NB-4 [7] was Active. The Activity in the assay on NB-4 [2] and with NB-4 [3] was 5% throughout. The “increase … (active/not active)” value on Tubulin (Homo sapiens) is “Active”. In assay [4], the inhibition entry was “Active”. For the same molecule, the values for the IC50 at Histone deacetylase 1 [5] and at Histone deacetylase 4 were 4.5 nM and 3000 nM, respectively.

Take `O=C(CCCCCCC(=O)Nc1ccccc1)NO`: the outcome with NB-4 [1] and in the assay on NB-4 [6] was Active. At Tubulin (Homo sapiens), the “increase … (active/not active)” value is “Active”.

Turning to `CC1=C(/C=C/C(C)=C/C=C/C(C)=C/C(=O)O)C(C)(C)CCC1`, the outcome in the assay on NB-4 [7] was Active.

Turning to `CCCCCCCC(=O)SCC/C=C/[C@@H]1CC(=O)NCc2nc(cs2)C2=N[C@@](C)(CS2)C(=O)N[C@@H](C(C)C)C(=O)O1` [LARGAZOLE], the outcome in the assay with NB-4 [1], in the assay on NB-4 [6] and in the assay with NB-4 [7] was Active. Besides, the Activity in the assay on NB-4 [2] and with NB-4 [3] was 5% each time. The “increase … (active/not active)” value on Tubulin (Homo sapiens) was “Active”. The inhibition result in [4] is “Active”. Besides, the values for the IC50 on Histone deacetylase 1 [5] and on Histone deacetylase 4 were 11.4 nM and 3000 nM, respectively.

Consider `Nc1ccccc1NC(=O)c1ccc(CNC(=O)OCc2cccnc2)cc1`, for which the outcome in the assay on NB-4 [1] and in the assay on NB-4 [6] was Active.

Consider `CCCCCCCC(=O)SCC/C=C/[C@@H]1CC(=O)NCc2nc(cs2)C2=N[C@@](CC)(CS2)C(=O)N[C@@H](C(C)C)C(=O)O1`, for which the Ratio IC50 at Histone deacetylase 1 [8] was found to be 10. Besides, the outcome in the assay with NB-4 [1], in the assay on NB-4 [6] and with NB-4 [7] was Active. Moreover, the Activity with NB-4 [2] and in the assay with NB-4 [3] was 5% each time. In addition, on Tubulin (Homo sapiens), the “increase … (active/not active)” value was “Active”. Besides, in assay [4], the inhibition result is “Active”. Also, the IC50 on Histone deacetylase 1 [5] was found to be 161 nM; on Histone deacetylase 4, 4900 nM.

In the case of `CCCCCCCC(=O)SCC/C=C/[C@@H]1CC(=O)NCc2nc(cs2)-c2nc(cs2)C(=O)N[C@@H](C(C)C)C(=O)O1`, the outcome in the assay with NB-4 [1] was inactive. For the same molecule, the Activity in the assay with NB-4 [2] and with NB-4 [3] was 5% in each case. Also, the Ratio IC50 on Histone deacetylase 1 [9] was 2. In addition, on Tubulin (Homo sapiens), the “increase … (active/not active)” value is “inactive”. Besides, in [4], the inhibition entry is “Active”. The figures for the half-maximal inhibitory concentration (IC50) at Histone deacetylase 1 [5] and at Histone deacetylase 4 were 4.7 nM and 3000 nM, respectively. Moreover, in the assay with NB-4 [10], the result was Active.
